According to ChEMBL document CHEMBL1148639, “A novel series of potent and selective PDE5 inhibitors with potential for high and dose-independent oral bioavailability” (J Med Chem, 2006):
Converted amounts (≈) assume the structure as drawn. Values belong to the compound of their own block, whether it stands above or below them.

Columns and labels:
[1] = target: T1, cGMP-specific 3',5'-cyclic phosphodiesterase (Homo sapiens, UniProt O76074)
[2] = Selectivity for human PDE5 over canine retinal PDE6
How it was run: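 Ratio of IC50s for PDE5 from human corpus cavernosum and cone PDE6 from canine retina. PDE6 came from the 100 000g supernatant of retina homogenate, purified by anion exchange with a NaCl gradient. Activity was read by scintillation proximity assay with cGMP (3:1 unlabeled:3H) at about 1/3 Km, so IC50 = Ki. Buffer was 20 mM Tris-HCl pH 7.4, 5 mM MgCl2 and 1 mg/mL BSA. Incubation ran 30-60 min at 30 °C, keeping turnover below 30%. PDE5 curves spanned 1 nM-10 µM.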

[3] = Distribution coefficient, logD of the compound; format: physicochemical; conditions: octanol/water
[4] = Stability in dog liver microsome; format: ADME, Canis lupus familiaris; conditions: liver microsomes, read-out: Stability
[5] = Apparent permeability in human Caco-2 cell at 25 uM; format: ADME, cell-based
How it was run: (§1)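 Human Caco-2 monolayers were used. Papp = amount transported/(time × surface area × initial concentration). Compounds were tested at 25 µM unless stated otherwise. Efflux ratio = secretory flux ÷ absorptive flux.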

[6] = Solubility at pH 7.3; format: physicochemical; conditions: buffer
How it was run: (§2)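 Solid was removed by filtration (with filter-binding check) or double centrifugation. The pH of the soluble fraction was measured, and the solution was diluted in mobile phase and quantified by HPLC or MS. Bulk form was checked by microscopy.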

[7] = Ratio of secretory flux to absorptive flux in human Caco-2 cell; format: ADME, cell-based
How it was run: as §1

[8] = Solubility at pH 6.95; format: physicochemical; conditions: buffer
How it was run: as §2

physchem = conditions: octanol/water, pH 7.4
[9] = Volume of distribution in dog at 0.5 mg/kg; format: ADME, organism-based, Canis lupus familiaris; design: dose 0.5 mg/kg; conditions: in vivo, read-out: Vdss
How it was run: (§3)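 Compound was given intravenously to dogs. Pharmacokinetic parameters, including plasma protein binding, are means of n = 2 animals.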

[10] = Tmax in dog at 0.5 mg/kg; format: ADME, organism-based, Canis lupus familiaris; design: dose 0.5 mg/kg; conditions: in vivo
[11] = Plasma protein binding in dog at 0.5 mg/kg; format: ADME, organism-based, Canis lupus familiaris; design: dose 0.5 mg/kg; conditions: read-out: PPB (converted)
How it was run: as §3

[12] = Clearance in dog at 0.5 mg/kg; format: ADME, organism-based, Canis lupus familiaris; design: dose 0.5 mg/kg; conditions: in vivo
How it was run: as §3

[13] = Half life in dog at 0.5 mg/kg; format: ADME, organism-based, Canis lupus familiaris; design: dose 0.5 mg/kg; conditions: in vivo
How it was run: as §3

[14] = Oral bioavailability in dog at 0.5 mg/kg; format: ADME, organism-based, Canis lupus familiaris; conditions: in vivo
[15] = Solubility at pH 7.6; format: physicochemical; conditions: buffer
How it was run: as §2

[16] = Solubility at pH 7.4; format: physicochemical; conditions: buffer
How it was run: as §2

[17] = target: T1, cGMP-specific 3',5'-cyclic phosphodiesterase; remark: listed apart in the source
[18] = Oral bioavailability in human; format: ADME, organism-based; conditions: in vivo

IC50 [1]: 7 nM
SMILES: CCCOc1ncc(C(C)=O)cc1-c1nc2c(CC)n(C3CCNCC3)nc2c(=O)[nH]1

Selectivity ratio [2]: 53
SMILES: CCCOc1ncc(C(C)=O)cc1-c1nc(O)c2nn(C3CCNCC3)c(CC)c2n1

IC50 [1]: 18 nM
SMILES: CCCCOc1ncc(C(C)=O)cc1-c1nc2c(CC)n(C3CCNCC3)nc2c(=O)[nH]1

Selectivity ratio [2]: 37
SMILES: CCCOc1ncc(C(C)=O)cc1-c1nc(O)c2nn(C3CCN(C)CC3)c(CC)c2n1

IC50 [1]: 9.5 nM
logD [3]: 1.2
SMILES: CCCOc1ncc(C(C)=O)cc1-c1nc2c(CC)n(C3CN(C)C3)nc2c(=O)[nH]1

IC50 [1]: 2.6 nM
half-life [4]: > 2 h
Papp at 25 µM [5]: 37 ×10⁻⁶ cm/s
solubility [6]: < 10 µg/mL
SMILES: CCCCOc1ncc(C(C)=O)cc1-c1nc2c(CC)n(CCN3CCOCC3)nc2c(=O)[nH]1

IC50 [1]: 18.2 nM
Selectivity ratio [2]: 26
logD [3]: 0.6
SMILES: CCCOc1ncc(C(C)=O)cc1-c1nc(=O)c2nn(C3CNC3)c(CCC)c2[nH]1

Selectivity ratio [2]: 55
SMILES: CCCOc1ncc(C(C)=O)cc1-c1nc(=O)c2nn(C3CNC3)c(CC)c2[nH]1

Selectivity ratio [2]: 29
SMILES: CCCCOc1ncc(C(C)=O)cc1-c1nc(O)c2nn(C3CNC3)c(CC)c2n1

IC50 [1]: 7.1 nM
SMILES: CCCOc1ncc(C(C)=O)cc1-c1nc2c(CC)n(C3CN(CC)C3)nc2c(=O)[nH]1

IC50 [1]: 6.4 nM
SMILES: CCCCOc1ncc(C(C)=O)cc1-c1nc2c(CC)n(C3CN(C)C3)nc2c(=O)[nH]1

Selectivity ratio [2]: 43
SMILES: CCCCOc1ncc(C(C)=O)cc1-c1nc(O)c2nn(C3CN(C)C3)c(CC)c2n1

IC50 [1]: 0.9 nM
half-life [4]: > 2 h
Selectivity ratio [2]: 142
efflux ratio [7]: 1.6
solubility [8]: 6 µg/mL (≈ 13.3 µM)
logD (physchem): 2.6
Papp at 25 µM [5]: 5 ×10⁻⁶ cm/s
SMILES: CCCCOc1ncc(C(C)=O)cc1-c1nc(O)c2nn(Cc3nccn3C)c(CC)c2n1

IC50 [1]: 2.7 nM
Selectivity ratio [2]: 58
SMILES: CCCOc1ncc(C(C)=O)cc1-c1nc(O)c2nn(Cc3nccn3C)c(CC)c2n1

Selectivity ratio [2]: 57
SMILES: CCCCOc1ncc(C(C)=O)cc1-c1nc(O)c2nn(C3CCNCC3)c(CC)c2n1

IC50 [1]: 13 nM
SMILES: CCCOc1ncc(C(C)=O)cc1-c1nc2c(CC)n(C3CCN(CC)CC3)nc2c(=O)[nH]1

IC50 [1]: 21 nM
SMILES: CCCCOc1ncc(C(C)=O)cc1-c1nc2c(CC)n(C3CNC3)nc2c(=O)[nH]1

IC50 [1]: 5.2 nM
Vd [9]: 7.8 L/kg
Tmax [10]: 1.9 h
half-life [4]: > 2 h
efflux ratio [7]: 0.5
fraction unbound [11]: 0.34
clearance [12]: 13 mL/min/kg
half-life [13]: 7.2 h
logD (physchem): 2.5
Papp at 25 µM [5]: 28 ×10⁻⁶ cm/s
bioavailability [14]: 91%
solubility [6]: 170 µg/mL (≈ 388 µM)
SMILES: CCCOc1ncc(C(C)=O)cc1-c1nc2c(CC)n(C3CN(C(C)C)C3)nc2c(=O)[nH]1

Selectivity ratio [2]: 69
SMILES: CCCOc1ncc(C(C)=O)cc1-c1nc(O)c2nn(C3CN(C)C3)c(CC)c2n1

Selectivity ratio [2]: 77
SMILES: CCCCOc1ncc(C(C)=O)cc1-c1nc(O)c2nn(C3CCN(C)CC3)c(CC)c2n1

IC50 [1]: 17 nM
efflux ratio [7]: 0.7
Papp at 25 µM [5]: 43 ×10⁻⁶ cm/s
SMILES: CCCc1nn(C)c2c(=O)[nH]c(-c3cc(C(C)=O)ccc3OCC)nc12

IC50 [1]: 34 nM
logD [3]: 0.3
SMILES: CCCOc1ncc(C(C)=O)cc1-c1nc2c(CC)n(C3CNC3)nc2c(=O)[nH]1

IC50 [1]: 14.7 nM
Selectivity ratio [2]: 30
logD [3]: 1.5
SMILES: CCCOc1ncc(C(C)=O)cc1-c1nc(O)c2nn(C3CN(C)C3)c(CCC)c2n1

Selectivity ratio [2]: 18
SMILES: CCCOc1ncc(C(C)=O)cc1-c1nc(O)c2nn(C3CCN(CC)CC3)c(CC)c2n1

IC50 [1]: 53 nM
Selectivity ratio [2]: 58
SMILES: CCc1c2nc(-c3cc(C(C)=O)cnc3OCCOC)nc(O)c2nn1CCN1CCOCC1

Selectivity ratio [2]: 84
SMILES: CCc1c2nc(-c3cc(C(C)=O)cnc3OCC(C)C)nc(O)c2nn1C1CN(C)C1

Selectivity ratio [2]: 153
SMILES: CCCCOc1ncc(C(C)=O)cc1-c1nc(O)c2nn(C3CN(CC)C3)c(CC)c2n1

Selectivity ratio [2]: 61
SMILES: CCCOc1ncc(C(C)=O)cc1-c1nc(O)c2nn(C3CN(CC)C3)c(CC)c2n1

IC50 [1]: 9.1 nM
SMILES: CCCCOc1ncc(C(C)=O)cc1-c1nc2c(CC)n(C3CCN(C)CC3)nc2c(=O)[nH]1

IC50 [1]: 3.6 nM
Vd [9]: 22 L/kg
solubility [15]: 1100 µg/mL (≈ 2360 µM)
half-life [4]: > 2 h
efflux ratio [7]: 1
fraction unbound [11]: 0.4
clearance [12]: 38 mL/min/kg
half-life [13]: 6.7 h
logD (physchem): 1.8
Papp at 25 µM [5]: 53 ×10⁻⁶ cm/s
SMILES: CCCCOc1ncc(C(C)=O)cc1-c1nc2c(CC)n(C3CCN(CC)CC3)nc2c(=O)[nH]1

IC50 [1]: 8.2 nM
SMILES: CCc1c2nc(-c3cc(C(C)=O)cnc3OCC(C)C)[nH]c(=O)c2nn1C1CN(C)C1

solubility [16]: 390 µg/mL (≈ 889 µM)
IC50 [1]: 5.5 nM
Vd [9]: 13.4 L/kg
Tmax [10]: 1.4 h
half-life [4]: 1.58 h
efflux ratio [7]: 0.9
fraction unbound [11]: 0.38
clearance [12]: 17.5 mL/min/kg
half-life [13]: 9 h
logD (physchem): 2.8
Papp at 25 µM [5]: 30 ×10⁻⁶ cm/s
bioavailability [14]: 76%
IC50 [17]: 5.5 nM
SMILES: CCCCOc1ncc(C(C)=O)cc1-c1nc2c(CC)n(C3CN(CC)C3)nc2c(=O)[nH]1

IC50 [1]: 12 nM
SMILES: CCCOc1ncc(C(C)=O)cc1-c1nc2c(CC)n(C3CCN(C)CC3)nc2c(=O)[nH]1

Selectivity ratio [2]: 350
SMILES: CCCCOc1ncc(C(C)=O)cc1-c1nc(O)c2nn(C3CCN(CC)CC3)c(CC)c2n1

IC50 [1]: 1.7 nM
efflux ratio [7]: 0.8
Papp at 25 µM [5]: 33 ×10⁻⁶ cm/s
SMILES: CCCc1nn(C)c2c(=O)[nH]c(-c3cc(C(=O)CN4CCOCC4)ccc3OCC)nc12

IC50 [1]: 1.3 nM
bioavailability [18]: 45%
SMILES: CCc1c2nc(-c3cc(S(=O)(=O)N4CCN(CC)CC4)cnc3OCCOC)[nH]c(=O)c2nn1Cc1ccccn1

Selectivity ratio [2]: 60
SMILES: CCCOc1ncc(C(C)=O)cc1-c1nc(O)c2nn(C3CN(C(C)C)C3)c(CC)c2n1
